Measurements of several laboratories.
Lines come from different studies, so protocols differ.
Effect on: enzyme activity
Action: inhibitor
FGFR1: Fibroblast growth factor receptor 1 (FGFR1, Homo sapiens, UniProt P11362)

`FC(F)c1nc2ccccc2n1-c1nc(N2CCOCC2)nc(N2CCOCC2)n1` has a remaining activity of 102% (FGFR1; 10 µM).
The remaining activity of `Cc1sc(C(=O)NC2COC2)cc1-n1cc(NC(=O)Nc2c(F)cccc2Cl)cn1` is reported as 114% (FGFR1; 10 µM).
`CCCOc1ccc(OC)c(F)c1C(=O)c1ccc(C(=O)N[C@@H]2CNC[C@H]2NC(=O)c2ccc3[nH]ncc3c2)cc1` gave a remaining activity of 23% (Fibroblast growth factor receptor 1 (FGFR1, Homo sapiens, UniProt P11362, V561M); 10 µM).
For `COc1cc(Cl)c(C(=O)N[C@@H](CN[C@H]2CC[C@@H](N)CC2)Cc2ccc(C#N)cc2)cc1-c1ccc(CN[C@H](C)c2ccc(C)cc2)o1`, the remaining activity was 94% (FGFR1; 1 µM).
`CC(C)(O)[C@H]1CC[C@H](Nc2ccc3ncc(-c4cccc(C(F)(F)F)c4)n3n2)CC1` has a remaining activity of 97% (FGFR1; 1 µM).
`Cc1[nH]c(/C=C2\C(=O)Nc3ccc(F)cc32)c(C)c1C(=O)N[C@H]1CCN(C(=O)N(C)C)C1` gave a remaining activity of 122% (FGFR1; 0.1 µM).
For `Cc1cnc(NC2CCOCC2)nc1-n1cnc(C(=O)NC(CN)c2cc(F)cc(Cl)c2)c1` (stereo not drawn), the remaining activity was 118% (FGFR1; radiometric; 1 µM).
For `COc1cc(Nc2cnc(C#N)c(O[C@H](C)CN(C)C)n2)ncc1-c1cnn(C)c1`, the remaining activity was 39% (FGFR1; radiometric; 10 µM).
With `CCN(CC)CCNC(=O)c1c(C)[nH]c(/C=C2\C(=O)Nc3ccc(F)cc32)c1C` the remaining activity was 79% (FGFR1; 0.1 µM).
For `Nc1nc(NC2CCCCC2)sc1C(=O)c1ccccc1`, the remaining activity was 97% (FGFR1; 10 µM).
With `Cn1c(=O)n(-c2ccc(C(C)(C)C#N)cc2)c2c3cc(-c4cnc5ccccc5c4)ccc3ncc21` the remaining activity was 106% (FGFR1; 10 µM).
The remaining activity of `CC(C)(C)c1nc(-c2cccc(NS(=O)(=O)c3c(F)cccc3F)c2F)c(-c2ccnc(N)n2)s1` is reported as 89% (FGFR1; radiometric; 1 µM).
